Screening data from PubChem BioAssay.
Only a selection was taken, and hits are over-represented in it overall.
NOD2-RIPK2 inh = NOD2-RIPK2 protein interaction inhibition | O43353 | inhibition, % at 4.98 µM | 360,000 tested, 0.38% active | CHO BLA complementation NOD2-RIPK2, CCF4 ratio | AID 624267; in the data active = inhibition above about 21%
TLR9-MyD88 inh = inhibitors of human TLR9-MyD88 binding. AID 504734. 340,000 tested, 0.21% active. inhibition, % at 4.98 µM. CHO BLA complementation TLR9-MyD88, CCF4 FRET ratio;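 active = inhibition above the mean over all tested compounds plus 3 SD, cut at about 21% in these data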
CHOP inhibitor = blocks CHOP induction under ER stress; inhibition, % at 10 µM; AID 2732; 220,000 tested, 3.8% active; CHO-K1 CHOP-promoter luciferase, tunicamycin-induced, 15-18 h;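 active = compounds that reduced the stress-induced luciferase reporter signal by more than about 70% of percent inhibition, limit read from the data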
CHOP UPR activ = activators of apoptotic arm of unfolded protein response (CHOP) | CHO-CHOP luciferase reporter, UPR activation, luminescence; percent of tunicamycin response over DMSO baseline | activation, % at 10 µM | 330,000 tested, 0.34% active;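 active = at 10 µM dose, activation of 40% or more, normalized to positive control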
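System: CHO CHOP reporter cells. Amount: 500 cells per well. Buffer or medium: F12 medium, 10% FBS. Compound dosing: one dose, 10 µM in 0.5% DMSO. Incubation: 6 h compound exposure at 37 °C after overnight seeding. Technique: Steady-Glo luciferase luminescence. Benchmarks: tunicamycin and DMSO controls.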
UPR XBP1 act = adaptive UPR (XBP1) activation; 330,000 tested, 0.33% active; CHO-XBP1 luciferase reporter, IRE1-XBP1 UPR activation, luminescence; percent of tunicamycin response, DMSO as zero; activation, % at 20 µM; AID 463104;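 active = versus positive control, 20 µM dose yields 30% or more activation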
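Material: CHO-XBP1 cells stably carrying IRE1-XBP1-driven luciferase reporter | Medium: F12 with 10% serum | Compound dosing: 20 µM single concentration, DMSO 1% | Incubation: Overnight seeding at 37 °C, 6 h compound treatment at 37 °C | Detection: Steady-Glo luminescence read | Read-out basis: % activation of reporter signal versus tunicamycin and DMSO controls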
TLR4 MyD88 comp = inhibitors of human TLR4-MyD88 binding; O00206+Q99836; HeLa CL3-4 TLR4/MyD88 BLA complementation, FRET ratio; inhibition, % at 8.4 µM; 200,000 tested, 0.18% active; AID 861; in the data active = inhibition above about 25%
Target sequence (O00206 whole entry, looked up): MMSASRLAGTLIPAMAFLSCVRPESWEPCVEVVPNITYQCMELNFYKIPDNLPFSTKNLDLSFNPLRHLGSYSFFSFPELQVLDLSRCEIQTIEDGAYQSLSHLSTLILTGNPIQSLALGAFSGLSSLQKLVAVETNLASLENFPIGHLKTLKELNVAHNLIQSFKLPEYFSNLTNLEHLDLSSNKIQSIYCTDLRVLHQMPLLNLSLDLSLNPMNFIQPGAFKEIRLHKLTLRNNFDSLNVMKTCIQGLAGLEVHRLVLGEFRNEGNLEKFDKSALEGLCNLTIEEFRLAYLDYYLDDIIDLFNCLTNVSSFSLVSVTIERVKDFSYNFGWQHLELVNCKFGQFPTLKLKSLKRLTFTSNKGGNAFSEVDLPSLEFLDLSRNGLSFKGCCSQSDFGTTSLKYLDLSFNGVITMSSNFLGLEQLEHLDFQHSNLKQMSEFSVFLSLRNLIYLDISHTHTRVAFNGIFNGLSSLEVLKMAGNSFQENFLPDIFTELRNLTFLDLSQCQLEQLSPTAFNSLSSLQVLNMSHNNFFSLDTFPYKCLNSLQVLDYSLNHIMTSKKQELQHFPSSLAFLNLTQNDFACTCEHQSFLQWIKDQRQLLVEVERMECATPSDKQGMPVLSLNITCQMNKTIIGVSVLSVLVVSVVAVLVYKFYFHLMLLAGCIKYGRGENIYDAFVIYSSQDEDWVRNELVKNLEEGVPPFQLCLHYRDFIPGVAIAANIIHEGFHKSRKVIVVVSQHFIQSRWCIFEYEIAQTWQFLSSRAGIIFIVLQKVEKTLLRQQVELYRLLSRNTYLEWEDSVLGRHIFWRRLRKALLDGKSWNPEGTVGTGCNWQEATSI
Target sequence (Q99836 whole entry, looked up): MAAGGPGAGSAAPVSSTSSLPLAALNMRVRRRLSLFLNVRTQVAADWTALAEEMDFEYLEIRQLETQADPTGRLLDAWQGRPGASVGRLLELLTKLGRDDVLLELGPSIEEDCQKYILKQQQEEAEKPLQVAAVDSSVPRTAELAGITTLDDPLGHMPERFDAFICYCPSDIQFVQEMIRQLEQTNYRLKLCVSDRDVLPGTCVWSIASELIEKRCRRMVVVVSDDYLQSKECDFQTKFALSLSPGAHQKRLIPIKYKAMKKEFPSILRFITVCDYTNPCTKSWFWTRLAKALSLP
Large screens that a line does not name were inactive; ! = not confirmed by another sample.

CCOc1ccc(C(c2c(NC(=O)c3ccccc3)sc(C)c2C)N2CCN(CCO)CC2)cc1 (configuration not stated)	CHOP inhibitor 83
Cc1ccc(Oc2cc(NC(=O)CCCn3nc([N+](=O)[O-])cc3C)cc([N+](=O)[O-])c2)cc1	CHOP inhibitor 73
Cn1c(CSCc2ccc(Cl)cc2)nnc1SCC(=O)Nc1nc2ccccc2s1	CHOP inhibitor 91.9
Cc1ccc(CNCC(O)(c2ccccc2)c2ccccc2)cc1	none (no result: CHOP inhibitor, TLR4 MyD88 comp)
COc1ccc(/C=N/NS(=O)(=O)c2ccc(C)cc2)cc1OC(=O)c1ccccc1	none
O=[N+]([O-])c1ccc(S(=O)(=O)Nc2ccc(-c3csc(-c4ccccc4)n3)cc2)cc1	none (no result: NOD2-RIPK2 inh, TLR9-MyD88 inh)
CCOC(=O)c1ccc(NC(=O)CCc2nc(-c3ccccc3Cl)no2)cc1	CHOP inhibitor 81.2
CCCn1cnc2c(c1=O)c1nc3ccccc3nc1n2CCC1=CCCCC1	CHOP inhibitor 84 (no result: NOD2-RIPK2 inh, TLR9-MyD88 inh, CHOP UPR activ, UPR XBP1 act)
COC(=O)c1sccc1NC(=O)Nc1ccccc1Cl	none (no result: CHOP inhibitor, TLR4 MyD88 comp)
CCCCN1C(=O)C(CC(=O)NC2CC2)CC(C(=O)N(C(C)C)C(C)C)=C1C (configuration not stated)	none (no result: CHOP inhibitor, CHOP UPR activ, UPR XBP1 act, TLR4 MyD88 comp)
CC1(C(=O)NS(=O)(=O)c2ccccc2)CCN1C(=O)CC1CC1 (configuration not stated)	none (no result: TLR9-MyD88 inh, CHOP inhibitor, CHOP UPR activ, UPR XBP1 act, TLR4 MyD88 comp)
COc1cc(NC(=O)Cn2ncc3c2-c2ccccc2OC3)cc(OC)c1OC	NOD2-RIPK2 inh 30
Clc1ccc(-n2nnc(-c3nccs3)n2)cc1Cl	none
CC1CN=C(c2cccn2Cc2ccc(F)cc2Cl)O1 (configuration not stated)	CHOP inhibitor 71.6
Cc1c(C(=O)NCc2ccc(F)cc2)sc(=O)n1Cc1ccccc1	none (no result: TLR9-MyD88 inh, CHOP inhibitor, CHOP UPR activ, UPR XBP1 act, TLR4 MyD88 comp)
O=C(CCCN1C(=O)/C(=C/c2ccccc2)SC1=S)Nc1ccccc1O	CHOP inhibitor 82
CCSc1nc2sc3c(c2c(=O)[nH]1)CCCC3	none
O=C(CSCCNS(=O)(=O)c1ccccc1)Nc1ccccc1	CHOP inhibitor 74
Cc1cccc(Nc2nc(-c3ccc(O)c(O)c3)cs2)n1	CHOP UPR activ 100 (no result: CHOP inhibitor, TLR4 MyD88 comp)
O=c1oc2c(CN3CCCCC3)c(O)ccc2cc1-c1nc2ccccc2[nH]1	none (no result: CHOP inhibitor, CHOP UPR activ, UPR XBP1 act, TLR4 MyD88 comp)
NC(=O)c1ccsc1NC(=O)COC(=O)c1ccccc1NCc1ccco1	CHOP inhibitor 95.6
O=C(Nc1ccc(F)c(Cl)c1)c1ccc2nc([C@@H]3O[C@H](CO)[C@H](O)[C@H](O)[C@H]3O)[nH]c2c1	none (no result: TLR9-MyD88 inh, CHOP inhibitor, CHOP UPR activ, UPR XBP1 act, TLR4 MyD88 comp)
CCCN1C/C(=C/c2cccc([N+](=O)[O-])c2)C(=O)/C(=C/c2cccc([N+](=O)[O-])c2)C1	CHOP inhibitor 100.4 (no result: CHOP UPR activ, UPR XBP1 act)
CCCn1c(NC(=O)c2ccc(Br)cc2)nc2ccccc21	CHOP inhibitor 83
COc1ccc(-n2cc(-c3ccccc3)c3c(N4CC(C)OC(C)C4)ncnc32)cc1 (configuration not stated)	CHOP inhibitor 73
Cc1ccc(-c2nc(S(=O)(=O)c3ccc(F)cc3)c(SCC(=O)NCC3CCCO3)o2)cc1 (configuration not stated)	CHOP inhibitor 70
CC1(C)CC(=O)C=C(NC2=CC3OC(c4ccccc4)OCC3OC2=O)C1 (configuration not stated)	CHOP inhibitor 102.9
Cc1ccc(S(=O)(=O)c2c(C)nn(C(C)(C)C)c2OC(=O)C2CCCC2)cc1	CHOP inhibitor 77
Cc1ccc(C(C)C)c(OCc2ccc(C(=O)N/N=C/c3ccc(O)cc3O)cc2)c1	none (no result: CHOP UPR activ, UPR XBP1 act)
COc1cc(OC)cc(C(=O)NCC(=O)OCC(=O)c2ccc3c(c2)-c2ccccc2C3)c1	none
CCn1c(C)cc2c(c1=O)C(c1ccccc1)C(C(=O)OC)=C(N)O2 (configuration not stated)	none
CCNc1ccc(Br)cc(C(=O)/C=C/c2ccc(Cl)cc2Cl)c1=O	CHOP inhibitor 76
C=CCSc1nc(C)c2cc(C)cc(C)c2n1	CHOP inhibitor 96
COc1ccccc1CNC(=O)c1csc(Cc2ccc(Cl)cc2)n1	CHOP inhibitor 80
OC1c2c(F)cccc2N=C2CCCCCN21 (configuration not stated)	none (no result: TLR9-MyD88 inh, CHOP inhibitor, CHOP UPR activ, UPR XBP1 act, TLR4 MyD88 comp)
CCC(O)c1cnc(OCc2ccccc2)nc1OCc1ccccc1 (configuration not stated)	none (no result: CHOP inhibitor, CHOP UPR activ, UPR XBP1 act, TLR4 MyD88 comp)
Cc1sc(NC(=O)c2oc3ccccc3c2C)c(C#N)c1C	none
CC(C)NC(=O)C1(C)CSCC(=O)N1Cc1cccc(C(F)(F)F)c1 (configuration not stated)	none (no result: TLR9-MyD88 inh, CHOP inhibitor, CHOP UPR activ, UPR XBP1 act, TLR4 MyD88 comp)
C=CCN=C1NN=C(c2cc(C)n(CC=C)c2C)CS1	CHOP inhibitor 92.7
CCOc1cc(NC(=S)Nc2ccc(Cl)cc2)c(OCC)cc1NC(C)=O	none
COc1cc2c(cc1CNC[C@H]1O[C@@H](n3ccc(N)nc3=O)[C@H](O)[C@@H]1O)OCO2	none (no result: CHOP inhibitor, CHOP UPR activ, UPR XBP1 act, TLR4 MyD88 comp)
CCOC(=O)C1(C)CCN1C(=O)c1ccc(C(F)(F)F)cc1 (configuration not stated)	none (no result: TLR9-MyD88 inh, CHOP inhibitor, CHOP UPR activ, UPR XBP1 act, TLR4 MyD88 comp)
COc1cc2c(cc1NC(=O)COC(=O)c1ccc(C(C)(C)C)cc1)oc1ccccc12	CHOP inhibitor 78
CC(C)c1nc(N2CCN(C(=O)c3ccccc3)CC2)c(C#N)c2c1COC(C)(C)C2	CHOP inhibitor 91.0
COc1ccc(-c2nnc(SCC(=O)Nc3nc4ccccc4s3)n2C)cc1	CHOP inhibitor 93.4
Cc1nc(NC(=O)CCc2ccccc2)ccc1Br	CHOP inhibitor 79.9
CCN(c1ccccc1)S(=O)(=O)c1cc(C(=O)Nc2cccc(Cl)c2)ccc1F	none
O=C(O)c1nn(CC(=O)N(C2CCCCC2)C2CCCCC2)c(=O)c2ccccc12	CHOP inhibitor 93
O=C(N/N=C\c1ccc(-c2ccc([N+](=O)[O-])cc2)o1)C1COc2ccccc2O1 (configuration not stated)	CHOP inhibitor 81
CC(=O)N1CCOc2ccc(S(=O)(=O)NC[C@H]3O[C@@H](n4ccc(N)nc4=O)[C@H](O)[C@@H]3O)cc21	none (no result: CHOP inhibitor, CHOP UPR activ, UPR XBP1 act, TLR4 MyD88 comp)
COC(=O)CCn1nnc(-c2ccc(C(C)C)cc2)n1	CHOP inhibitor 88
CCOC(=O)c1ccc(NC(=S)Nc2cccc(C)n2)cc1	CHOP inhibitor 74
O=C(/C=C/[C@H]1O[C@@H](n2ccc(=O)[nH]c2=O)[C@H](O)[C@@H]1O)N1CCN(Cc2ccc(F)cc2)CC1	none (no result: TLR9-MyD88 inh, CHOP inhibitor, CHOP UPR activ, UPR XBP1 act, TLR4 MyD88 comp)
Cc1ccccc1NC(=O)CCC(=O)N/N=C/c1ccc(F)cc1	none
C/C(=N\Nc1nc(C)cc(=O)[nH]1)C1CC1	none
